Measurements from different studies.
Compare with care: the assays were run in different laboratories.
DYRK1B: Dual specificity tyrosine-phosphorylation-regulated kinase 1B (DYRK1B, Homo sapiens, UniProt Q9Y463)
CREBBP bromodomain: CREB-binding protein, bromodomain (CREBBP, Homo sapiens, UniProt Q92793)
Rock2: Rho-associated protein kinase 2 (Rock2, Rattus norvegicus, UniProt Q62868)
PTGS2: Prostaglandin G/H synthase 2 (PTGS2, Homo sapiens, UniProt P35354)
DYRK3: Dual specificity tyrosine-phosphorylation-regulated kinase 3 (DYRK3, Homo sapiens, UniProt O43781)
CDKL5: Cyclin-dependent kinase-like 5 (CDKL5, Homo sapiens, UniProt O76039)
BRWD1 BD2: Bromodomain and WD repeat-containing protein 1, BD2 (BRWD1, Homo sapiens, UniProt Q9NSI6)

With `Cc1cnc(Nc2ccc(OCCN3CCCC3)cc2)nc1Nc1cccc(S(=O)(=O)NC(C)(C)C)c1` the ΔTm was 0.08 °C (Transcription intermediary factor 1-beta (TRIM28, Homo sapiens, UniProt Q13263); thermal stability, DSF; 10 µM).
`O=C(NCCCNc1nc(Nc2cccc(CN3CCOCC3)c2)ncc1C1CC1)C1CCC1` gave a remaining activity of 4% (Inhibitor of nuclear factor kappa-B kinase subunit epsilon (IKBKE, Homo sapiens, UniProt Q14164); enzyme activity, inhibitor, radiometric; 1 µM).
With `O=C(O)c1ccc2c(c1)nc(NCCc1ccccc1)c1ncncc12` the remaining activity was 123% (DYRK1B; enzyme activity, inhibitor, radiometric; 1 µM).
`CCN1CCN(Cc2ccc(NC(=O)c3ccc(C)c(Oc4ccnc5[nH]ccc45)c3)cc2C(F)(F)F)CC1` gave an inhibition of -11.3% (Microtubule-associated serine/threonine-protein kinase 3 (MAST3, Homo sapiens, UniProt O60307); target engagement in cells, inhibitor, chemoproteomics; Huh-7; 1 µM).
`O=C(O)c1ccc2c(c1)nc(Nc1ccc(F)c(Cl)c1)c1ccncc12` has a remaining activity of 22% (DYRK1B; enzyme activity, inhibitor, radiometric; 1 µM).
For `Cc1cc2c(NC(=O)c3cccc(C(=O)O)c3)cccc2nn1`, the ΔTm was 4 °C (CREBBP bromodomain; thermal stability, DSF; 100 µM).
`Oc1ccc(-c2nc(-c3ccncc3)c(-c3ccc(F)cc3)[nH]2)cc1` has a ΔTm of -0.47 °C (Bromodomain testis-specific protein, BD1 (BRDT, Homo sapiens, UniProt Q58F21); thermal stability, DSF; 10 µM).
The remaining signal of `Cc1ccc(NC(=O)c2ccc(C)c(C(F)(F)F)c2)cc1C#Cc1nn(C2CCC(O)CC2)c2ncnc(N)c12` (stereo not shown) is reported as 85% (Rock2; cell-free assay; 10 µM).
`O=C(O)c1ccc(O)cc1` has an inhibition of 61.1% (PTGS2; enzyme activity, inhibitor; 3.9 µg/mL).
For `Cn1nnc2ccc(NC(=O)c3cccc(C(=O)O)c3)cc21`, the ΔTm was 2 °C (CREBBP bromodomain; thermal stability, DSF; 100 µM).
`COc1cc(/C=C/C(=O)CC(=O)/C=C/c2ccc(O)c(OC)c2)ccc1O` has an activity vs control of 90% (Rock2; enzyme activity, inhibitor; 1 µM).
`O=C(O)c1ccc2c(c1)nc(Nc1ccc3ccccc3c1)c1ccncc12` gave a remaining activity of 4% (DYRK3; enzyme activity, inhibitor, radiometric; 1 µM).
For `Cc1ccc(C(=O)Nc2ccc(CN3CCN(C)CC3)c(C(F)(F)F)c2)cc1C#Cc1cnc2cccnn12`, the remaining activity was 100% (CDKL5; enzyme activity; 23.5 nM).
For `NS(=O)(=O)c1ccc(Nc2nc(-c3ccc(F)cc3)c3ccccc3n2)cc1`, the remaining binding was 4% (Bromodomain testis-specific protein, BD2 (BRDT, Homo sapiens, UniProt Q58F21); binding, competition with immobilised ligand; 1 µM).
With `N#Cc1cccc(Nc2nc3cc(C(=O)O)ccc3c3cnccc23)c1` the remaining activity was 0% (DYRK3; enzyme activity, inhibitor, radiometric; 1 µM).
`CN(C)C1CCN(CC#Cc2nn(C3CCCC3)c3nc(NCc4ccccc4)ncc23)C1` (stereo not shown) has an inhibition of 2% (Serine/threonine-protein kinase PAK 1 (PAK1, Homo sapiens, UniProt Q13153); enzyme activity, inhibitor, FRET; 0.1 µM).
For `O=C(O)c1ccc2c(c1)nc(Nc1ccc(Cl)cc1)c1ncncc12`, the remaining activity was 80% (DYRK1B; enzyme activity, inhibitor, radiometric; 1 µM).
With `C=C[C@@]1(C)C=C2CC[C@@H]3[C@](C)(CCC[C@@]3(C)C(=O)O)[C@H]2CC1` the inhibition was 85.3% (PTGS2; enzyme activity, inhibitor; 15.63 µg/mL).
For `C[S+]([O-])c1ccc(-c2nc(-c3ccncc3)c(-c3ccc(F)cc3)[nH]2)cc1` (stereo not shown), the ΔTm was 1.32 °C (BRWD1 BD2; thermal stability, DSF; 10 µM).
For `O=c1cc(-c2ccc(O)cc2)oc2cc(O)cc(O)c12`, the inhibition was 100% (PTGS2; enzyme activity, inhibitor; 31.25 µg/mL).
For `O=C(O)c1ccc2c(c1)nc(Nc1ccc(Cl)cc1)c1ccncc12`, the remaining activity was 2% (DYRK3; enzyme activity, inhibitor, radiometric; 1 µM).
With `COc1ccc(-c2cc(=O)c3c(O)cc(O[C@@H]4O[C@H](CO)[C@@H](O)[C@H](O)[C@H]4O)cc3o2)cc1O` the inhibition was 72.2% (PTGS2; enzyme activity, inhibitor; 0.98 µg/mL).
`Nc1ncnc2occ(-c3ccc(NC(=O)Nc4cc(C(F)(F)F)ccc4F)cc3)c12` has a remaining signal of 4.3% (CDKL5; cell-free assay; 20 µM).
For `O=C(O)c1ccc2c(c1)nc(NCCc1cccc(Cl)c1)c1ccncc12`, the remaining activity was 5% (DYRK3; enzyme activity, inhibitor, radiometric; 1 µM).
The ΔTm of `Cc1cc2c(cc1N1C(=O)c3cccc4c(Cl)ccc(c34)C1=O)n(C)c(=O)n2C` is reported as -1.4 °C (BRWD1 BD2; thermal stability, DSF; 10 µM).
`O=C(O)c1ccc2c(c1)nc(Nc1ccccc1)c1ccncc12` gave a remaining activity of 73% (DYRK1B; enzyme activity, inhibitor, radiometric; 1 µM).
For `COC(=O)c1ccc(O)cc1`, the inhibition was 0% (PTGS2; enzyme activity, inhibitor; 0.98 µg/mL).
`COc1ccc2c(c1)c(CC(=O)O)c(C(F)(F)F)n2C(=O)c1ccc(Cl)cc1` has a kinact/KI of 13000 M⁻¹ s⁻¹ (PTGS2; enzyme activity, inhibitor).
